Assay results as given in ChEMBL document CHEMBL3621164, “Discovery of Triazole CYP11B2 Inhibitors with in Vivo Activity in Rhesus Monkeys” (ACS Med Chem Lett, 2015).
Active and inactive are the calls of the source. The rule behind the calls is not given here.

Experiments:
[1] = molecular target: T1, Cytochrome P450 11B2, mitochondrial (Homo sapiens, UniProt P19099); assay: Inhibition of human CYP11B2 expressed in V79 cells assessed as aldosterone level after 3 hrs by HTRF assay in presence of 125 nM 11-deoxycorticosterone; format: cell-based
T1 sequence (P19099 whole entry): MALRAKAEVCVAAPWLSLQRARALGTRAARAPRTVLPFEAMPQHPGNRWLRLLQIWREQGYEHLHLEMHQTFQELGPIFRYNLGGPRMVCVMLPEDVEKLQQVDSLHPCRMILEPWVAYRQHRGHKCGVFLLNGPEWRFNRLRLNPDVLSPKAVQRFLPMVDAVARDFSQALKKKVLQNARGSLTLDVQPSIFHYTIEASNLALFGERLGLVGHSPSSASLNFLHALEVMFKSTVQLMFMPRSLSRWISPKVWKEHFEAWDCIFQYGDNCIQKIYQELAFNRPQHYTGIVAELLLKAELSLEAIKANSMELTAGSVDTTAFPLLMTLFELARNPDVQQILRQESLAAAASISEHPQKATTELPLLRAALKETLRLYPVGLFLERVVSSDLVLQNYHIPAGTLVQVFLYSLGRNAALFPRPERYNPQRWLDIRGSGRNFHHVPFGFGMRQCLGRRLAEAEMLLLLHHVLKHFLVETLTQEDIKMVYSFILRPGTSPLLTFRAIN

[2] = molecular target: T2, Cytochrome P450 11B1, mitochondrial (Homo sapiens, UniProt P15538); assay: Inhibition of human CYP11B1 expressed in V79 cells assessed as cortisol level after 3 hrs by HTRF assay in presence of 250 nM 11-deoxycortisol; format: cell-based
T2 sequence (P15538 whole entry): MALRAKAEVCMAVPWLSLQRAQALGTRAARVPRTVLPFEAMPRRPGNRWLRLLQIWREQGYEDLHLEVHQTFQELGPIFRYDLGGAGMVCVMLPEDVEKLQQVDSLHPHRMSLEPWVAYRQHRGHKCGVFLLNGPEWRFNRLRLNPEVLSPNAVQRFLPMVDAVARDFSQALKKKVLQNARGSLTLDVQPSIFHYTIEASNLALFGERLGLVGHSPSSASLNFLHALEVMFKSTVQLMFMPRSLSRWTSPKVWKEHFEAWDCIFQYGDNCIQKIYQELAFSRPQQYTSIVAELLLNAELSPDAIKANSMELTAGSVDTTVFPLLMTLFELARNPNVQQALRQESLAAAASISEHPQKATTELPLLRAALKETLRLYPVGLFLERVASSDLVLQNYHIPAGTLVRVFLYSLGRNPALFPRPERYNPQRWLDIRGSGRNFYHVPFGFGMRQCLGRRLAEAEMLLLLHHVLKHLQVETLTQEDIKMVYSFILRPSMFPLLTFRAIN

Homo sapiens = organism: Homo sapiens; assay: Selectivity index, ratio IC50 for human CYP11B1 to IC50 for human CYP11B2
Summary of the method: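 Ratio of human CYP11B1 IC50 to human CYP11B2 IC50; each IC50 calculated from n ≥ 2 determinations.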

[3] = Lipophilicity, log D of the compound by HPLC; format: physicochemical
Summary of the method: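 Lipophilicity determined experimentally by HPLC.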

[4] = Oral bioavailability in Sprague-Dawley rat at 2 mg/kg administered through gavage; format: ADME, organism-based; conditions: in vivo
Rattus norvegicus = assay: Dose normalized AUC in Sprague-Dawley rat at 2 mg/kg, po administered through gavage; format: ADME, organism-based; conditions: in vivo
[5] = Half life in Sprague-Dawley rat at 2 mg/kg, po administered through gavage by LC/MS/MS method; format: ADME, organism-based; conditions: in vivo
[6] = molecular target: T3, Steroid 17-alpha-hydroxylase/17,20 lyase (Homo sapiens, UniProt P05093); assay: Inhibition of human CYP17 expressed in COS7 cells assessed as DHEA level after 3 hrs by EIA assay in presence of 360 nM 17-hydroxypregnenolone; format: cell-based, COS-7
T3 sequence (P05093 whole entry): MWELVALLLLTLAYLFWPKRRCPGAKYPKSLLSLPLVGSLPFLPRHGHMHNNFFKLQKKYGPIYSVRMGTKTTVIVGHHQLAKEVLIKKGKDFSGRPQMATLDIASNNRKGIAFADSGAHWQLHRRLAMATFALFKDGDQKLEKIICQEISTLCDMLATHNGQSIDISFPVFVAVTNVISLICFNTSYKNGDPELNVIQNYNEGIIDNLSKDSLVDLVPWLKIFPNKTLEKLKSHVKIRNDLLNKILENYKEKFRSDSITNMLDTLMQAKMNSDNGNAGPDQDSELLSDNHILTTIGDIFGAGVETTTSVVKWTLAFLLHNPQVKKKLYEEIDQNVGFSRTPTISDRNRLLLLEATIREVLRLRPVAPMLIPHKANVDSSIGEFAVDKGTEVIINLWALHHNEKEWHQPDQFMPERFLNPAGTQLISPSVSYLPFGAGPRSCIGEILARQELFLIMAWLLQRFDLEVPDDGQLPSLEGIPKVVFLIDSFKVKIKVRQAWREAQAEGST

Cytochrome P450 3A4 = Cytochrome P450 3A4 (Homo sapiens, UniProt P08684); assay: Inhibition of human CYP3A4; format: ADME
Plasma [7] = assay: Plasma protein binding in rhesus monkey; format: ADME, cell-free, Macaca mulatta
[8] = Intrinsic clearance in rhesus monkey liver microsomes by LC/MS method; format: ADME, Macaca mulatta
[9] = Oral bioavailability in rhesus monkey at 2 mg/kg administered through gavage; format: ADME, organism-based, Macaca mulatta; conditions: in vivo
Rhesus monkey [10] = assay: Dose normalized AUC in rhesus monkey at 2 mg/kg administered through gavage; format: ADME, organism-based, Macaca mulatta; conditions: in vivo, po
[11] = Half life in rhesus monkey at 2 mg/kg administered through gavage; format: ADME, organism-based, Macaca mulatta; conditions: in vivo, po
[12] = Inhibition of rhesus monkey CYP11B2 expressed in V79 cells assessed as aldosterone level after 3 hrs by HTRF assay in presence of 125 nM 11-deoxycorticosterone; format: cell-based; conditions: Macaca mulatta, V79, 3 h
Rhesus monkey [13] = assay: Decrease in aldosterone level in iv dosed rhesus monkey plasma by LC/MS method; format: functional, organism-based; conditions: Macaca mulatta
Summary of the method: (§1)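 Plasma aldosterone and 11-deoxycortisol quantified by LC–MS at time points up to 180 min postdose; AUCs over that period calculated and compared with baseline.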

Plasma [14] = assay: Fraction unbound in iv dosed rhesus monkey plasma measured 90 mins post dose by LC/MS method; format: ADME, organism-based, Macaca mulatta; conditions: in vivo, 1.5 h
Rhesus monkey [15] = assay: Decrease in aldosterone level in rhesus monkey plasma at 0.1 mg/kg, iv by LC/MS method; format: functional; conditions: Macaca mulatta; summary of the method: as §1
Rhesus monkey [16] = assay: Decrease in aldosterone level in rhesus monkey plasma at 0.3 mg/kg, iv by LC/MS method; format: functional; conditions: Macaca mulatta; summary of the method: as §1
Plasma [17] = assay: Free plasma concentration in rhesus monkey at 0.1 mg/kg, iv measured 90 mins post dose by LC/MS method; format: ADME, organism-based, Macaca mulatta; conditions: in vivo, 1.5 h
Summary of the method: (§2)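 Anesthetized rhesus monkeys dosed i.v.; plasma drug concentration measured 90 min postdose. Free (unbound) concentration calculated from total plasma level using the free fraction determined in rhesus plasma.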

Plasma [18] = assay: Free plasma concentration in rhesus monkey at 0.3 mg/kg, iv measured 90 mins post dose by LC/MS method; format: ADME, organism-based, Macaca mulatta; conditions: in vivo, 1.5 h; summary of the method: as §2
Plasma [19] = assay: Free plasma concentration in rhesus monkey at 1 mg/kg, iv measured 90 mins post dose by LC/MS method; format: ADME, organism-based, Macaca mulatta; conditions: in vivo, 1.5 h; summary of the method: as §2
Rhesus monkey [20] = assay: Effect on 11-deoxycortisol level in rhesus monkey plasma upto 1 mg/kg, iv by LC/MS method; format: functional, organism-based; conditions: Macaca mulatta; summary of the method: as §1
[21] = Inhibition of rhesus monkey CYP11B1; parameters: species or system Macaca mulatta

Sequence of Cytochrome P450 3A4 (P08684 whole entry): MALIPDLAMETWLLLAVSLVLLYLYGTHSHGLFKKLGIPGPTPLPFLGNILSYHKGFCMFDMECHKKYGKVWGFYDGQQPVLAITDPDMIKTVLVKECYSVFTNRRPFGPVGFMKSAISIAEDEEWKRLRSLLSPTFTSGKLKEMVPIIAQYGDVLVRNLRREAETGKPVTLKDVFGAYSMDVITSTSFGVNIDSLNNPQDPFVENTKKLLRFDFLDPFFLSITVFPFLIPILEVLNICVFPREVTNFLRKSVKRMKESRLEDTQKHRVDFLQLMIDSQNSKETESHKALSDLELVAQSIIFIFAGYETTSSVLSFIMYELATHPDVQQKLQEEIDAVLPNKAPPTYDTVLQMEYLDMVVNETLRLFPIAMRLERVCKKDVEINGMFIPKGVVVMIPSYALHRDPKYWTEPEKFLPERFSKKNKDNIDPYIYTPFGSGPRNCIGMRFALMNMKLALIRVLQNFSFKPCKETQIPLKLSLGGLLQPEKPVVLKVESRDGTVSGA

- IC50 [1]: 0.064 µM
- IC50 [2]: 4.4 µM
- Ratio IC50 (Homo sapiens): 69
- logD [3]: 1.2
- bioavailability [4]: 87%
- AUC/dose (Rattus norvegicus): 1.88 µM·kg·h/mg
- half-life [5]: 1.2 h
- IC50 [6]: > 10 µM
- IC50 (Cytochrome P450 3A4): > 50 µM
- PPB (Plasma [7]): 31%
- CLint scaled [8]: < 20 mL/min/kg
- bioavailability [9]: 100%
- AUC (Rhesus monkey [10]): 16.26 µM·kg·h/mg
- half-life [11]: 7.8 h
- IC50 [12]: 0.012 µM
- Fu (Plasma [14]): 31%
- Cp(f) (Plasma [17]): 19 nM
- Cp(f) (Plasma [18]): 73 nM
- Cp(f) (Plasma [19]): 279 nM
- IC50 [21]: 3.48 µM
Structure (SMILES): Cc1nnc2n1-c1ccc(-c3cncc([C@](C)(O)C(F)(F)F)c3)cc1CC2
- inhibition (Rhesus monkey [13]): Dose-dependent effect
- inhibition in vivo at 0.1 mg/kg (Rhesus monkey [15]): 48%
- inhibition in vivo at 0.3 mg/kg (Rhesus monkey [16]): 71%
- Activity (Rhesus monkey [20]): inactive
